Experimental data pooled from the literature.
Target: Serine/threonine-protein kinase D3 (PRKD3, Homo sapiens, UniProt O94806)
Residues used in one study (O94806 1-890): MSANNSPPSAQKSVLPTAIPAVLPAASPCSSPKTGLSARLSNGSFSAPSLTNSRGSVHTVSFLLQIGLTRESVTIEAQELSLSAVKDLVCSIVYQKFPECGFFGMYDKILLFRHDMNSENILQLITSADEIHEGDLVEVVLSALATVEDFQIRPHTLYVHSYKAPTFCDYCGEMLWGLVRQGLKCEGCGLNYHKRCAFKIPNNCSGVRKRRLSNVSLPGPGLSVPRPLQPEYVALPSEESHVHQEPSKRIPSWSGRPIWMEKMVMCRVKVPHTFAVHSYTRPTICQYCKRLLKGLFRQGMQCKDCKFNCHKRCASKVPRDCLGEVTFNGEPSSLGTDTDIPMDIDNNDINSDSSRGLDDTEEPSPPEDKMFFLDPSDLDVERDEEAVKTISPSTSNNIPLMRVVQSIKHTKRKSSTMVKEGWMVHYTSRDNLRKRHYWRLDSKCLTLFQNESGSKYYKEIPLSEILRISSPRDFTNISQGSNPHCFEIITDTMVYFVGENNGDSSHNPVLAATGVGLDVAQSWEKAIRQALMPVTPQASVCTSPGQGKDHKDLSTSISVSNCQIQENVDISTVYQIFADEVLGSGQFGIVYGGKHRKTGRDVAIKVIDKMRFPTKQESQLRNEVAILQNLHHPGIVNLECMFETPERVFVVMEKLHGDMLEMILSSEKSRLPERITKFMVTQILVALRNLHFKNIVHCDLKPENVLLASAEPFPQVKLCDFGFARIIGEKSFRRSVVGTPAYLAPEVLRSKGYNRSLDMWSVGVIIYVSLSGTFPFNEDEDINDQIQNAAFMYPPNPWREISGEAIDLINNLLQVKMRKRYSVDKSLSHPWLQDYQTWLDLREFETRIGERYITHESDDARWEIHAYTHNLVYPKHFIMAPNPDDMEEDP

CO[C@@H](C)c1c(Nc2ccc([C@@H](N(C)C(=O)C3CCS(=O)(=O)CC3)C(F)(F)F)cc2)cnc2cc(Cl)nn12  remaining binding (cell-free assay, competition with immobilised ligand; 1 µM): 93%
CNc1cccc2cc(C(=O)Nc3ccc(C(=O)O)cc3)c(=O)[nH]c12  inhibition (enzyme activity, inhibitor; 10 µM): -1%
CCN1CCN(Cc2ccc(NC(=O)c3ccc(C)c(Oc4ccnc5[nH]ccc45)c3)cc2C(F)(F)F)CC1  inhibition (target engagement in cells, inhibitor, chemoproteomics; Huh-7; 1 µM): -12.7%
COCCOc1nc(-c2ccc(Cl)nc2)nc2c1CN(C(=O)c1ncn3ccccc13)CC2  remaining binding (cell-free assay, competition with immobilised ligand; 0.1 µM): 94%
c1ccc(CNc2nc(N3CCOc4ccccc43)nc3c2CCCC3)cc1  inhibition (target engagement in cells, inhibitor, chemoproteomics; 20 mM): 2.8%
Cc1nc(Cc2cccc(C(F)(F)F)c2)sc1-c1ccc(C(N)=O)nc1  remaining binding (cell-free assay, competition with immobilised ligand; 1 µM): 97%
Cc1ccc(C(=O)NCc2ccsc2)cc1C#Cc1cn(C(C)C)c2ncnc(N)c12  activity vs control (enzyme activity, inhibitor; 1 µM): 101%
Cc1sc(C(=O)NC2COC2)cc1-n1cc(NC(=O)Nc2c(F)cccc2Cl)cn1  remaining activity (enzyme activity, inhibitor; 10 µM): 105%
CC(C)(O)c1cncc(-c2nc3ccc(F)cc3n2C2CC2)c1  remaining binding (cell-free assay, competition with immobilised ligand; 1 µM): 100%
COc1cc(Cl)c(C(=O)N[C@@H](CN[C@H]2CC[C@@H](N)CC2)Cc2ccc(C#N)cc2)cc1-c1ccc(CN[C@H](C)c2ccc(C)cc2)o1  remaining activity (enzyme activity, inhibitor; 1 µM): 93%
Cn1c2c(Cl)c(Cl)ccc2c2cc[nH]c(=O)c21  ΔTm (thermal stability, DSF; 10 µM): 2.2 °C
COc1cc2c(Nc3ccc(Br)cc3F)ncnc2cc1OCC1CCN(C)CC1  remaining signal (cell-free assay; 0.5 µM): 91.7%
O=C(NC[C@@H]1[C@H]2CN(C(=O)OCc3cc(C(F)(F)F)cc(C(F)(F)F)c3)C[C@@H]12)c1ccc2[nH]nnc2c1  remaining binding (cell-free assay, competition with immobilised ligand; 1 µM): 83%
N#CCCc1ccc2c(c1)-c1[nH]c3ccc([N+](=O)[O-])cc3c1CC(=O)N2  remaining signal (cell-free assay; 0.5 µM): 84%
CN1CC(Oc2cnc(C#N)cc2-c2ccn3nc(NC(=O)C4CC4)cc3c2)C1  inhibition (enzyme activity, inhibitor; 1 µM): -13%
Cc1ccc(C(=O)Nc2ccc(CN3CCN(C)CC3)c(C(F)(F)F)c2)cc1C#Cc1cnc2cccnn12  remaining activity (enzyme activity, inhibitor; 23.5 nM): 100%
COc1cccc2c(NCc3ccccc3)nc(-n3c(N)nc4ccccc43)nc12  inhibition (target engagement in cells, inhibitor, chemoproteomics; 20 mM): -8.9%
O=C1Nc2ccc(Cl)cc2C1=Cc1cc(Cl)c(O)c(Cl)c1  remaining signal (cell-free assay; 0.5 µM): 80.7%
CC(C)(C)c1nc2c(s1)c1nc(N)ncc1c1ccc(NS(=O)(=O)c3c(F)cccc3F)c(F)c12  remaining activity (enzyme activity, inhibitor, radiometric; 1 µM): 98%
CSc1cccnc1N1CCN(Cc2nc3ccccc3[nH]2)CC1  remaining binding (cell-free assay, competition with immobilised ligand; 1 µM): 100%
CN1CCC2(CC1)NC(=O)c1c(c3ccc(Cl)c(Cl)c3n1C)C2C#N (racemic)  ΔTm (thermal stability, DSF; 10 µM): 2 °C
O=C(O)c1cc(-c2ccc(C3CCNCC3)cc2)c2ccc(-c3ccc(C(F)(F)F)cc3)cc2c1  remaining binding (cell-free assay, competition with immobilised ligand; 1 µM): 100%
COc1cc2ncnc(Nc3ccc(Oc4ccccc4)cc3C)c2cc1OC  inhibition (enzyme activity, inhibitor; 1 µM): 10%
Cn1c2c(c3ccc(Cl)c(Cl)c31)C(C#N)C(C)(C)NC2=O (stereo not drawn)  ΔTm (thermal stability, DSF; 10 µM): 1.9 °C
